Source: PubChem
A selection: hits, their analogues and other compounds. The true share with any hit is near 2.1%.
RanGTP-Impb inh = inhibitors of RanGTP-importin-beta interaction, primary screen, biochemical, FRET, CFP-Ran, YFP-importin-beta, homogeneous; cell-free CFP-Ran/YFP-importin-beta FRET ratio; inhibition, % (no concentration beside the values); 300,000 tested, 1.1% active;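 active = more than half of the replicate wells show a fall in the fluorescence ratio signal beyond about 16%, limit read from the data, passing the limit was not always enough; inconclusive = exactly half of the replicate wells pass the set limit; inactive = fewer than half of replicates pass the limit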;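 also: 0% = DMSO wells and 100% = Ran loaded with GDP instead of GTP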
Hck Nef HTS = inhibitors of Nef-activated human Hck kinase, primary screen, biochemical, Z-Lyte FRET, 384-well, Hck-YEEI | inhibition, % at 20 µM | Recombinant Hck-YEEI plus Nef, Z-Lyte FRET kinase assay | Tyrosine-protein kinase HCK (Homo sapiens), P08631 | 220,000 tested, 0.68% active | AID 463187, 2010;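 active = Hck-Nef kinase inhibition above about 50%, limit read from the data; inactive = inhibition below that limit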;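 also: 0% = DMSO with Hck plus Nef and 100% = Hck alone without Nef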
Runt-CBFb FRET = inhibitors of RUNX1 Runt–CBFb binding, primary screen, biochemical, FRET, Cerulean-Runt, Venus-CBFb, uHTS. Runt-related transcription factor 1 (Homo sapiens) + Core-binding factor subunit beta …. Cerulean-Runt/Venus-CBFb FRET ratio 530/480, 1 h. inhibition, % at 20 µM. 220,000 tested, 0.46% active;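 active = inhibition over about 50% at 20 µM in the single-dose screen, limit read from the data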;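 also: 0% = DMSO wells and 100% = excess unlabeled CBFb competitor control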
Target sequence (Q01196 whole entry, looked up): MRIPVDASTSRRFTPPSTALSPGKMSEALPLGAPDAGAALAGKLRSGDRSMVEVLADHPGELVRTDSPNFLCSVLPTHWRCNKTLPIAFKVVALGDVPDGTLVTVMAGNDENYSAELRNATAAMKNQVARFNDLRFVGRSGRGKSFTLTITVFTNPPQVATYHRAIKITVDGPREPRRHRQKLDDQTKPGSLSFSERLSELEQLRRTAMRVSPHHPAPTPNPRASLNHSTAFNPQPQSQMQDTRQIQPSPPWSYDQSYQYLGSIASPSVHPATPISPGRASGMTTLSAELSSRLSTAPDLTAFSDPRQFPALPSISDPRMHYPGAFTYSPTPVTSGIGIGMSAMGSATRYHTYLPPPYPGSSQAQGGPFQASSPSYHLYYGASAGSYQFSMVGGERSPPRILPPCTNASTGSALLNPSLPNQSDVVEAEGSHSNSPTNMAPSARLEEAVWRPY
Target sequence (Q13951 whole entry, looked up): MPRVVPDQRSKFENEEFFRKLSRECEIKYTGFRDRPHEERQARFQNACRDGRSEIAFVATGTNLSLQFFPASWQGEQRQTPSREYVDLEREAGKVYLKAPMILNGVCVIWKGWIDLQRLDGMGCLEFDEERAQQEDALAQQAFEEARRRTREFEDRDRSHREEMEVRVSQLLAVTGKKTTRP
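test system = Cerulean-tagged RUNX1 Runt domain (FRET donor) fusion protein | reagent = Venus-CBFb binding partner, 100 nM | incubation = protein complex preformed 1 h, compound exposure 1 h, room temperature, dark | detection = FRET fluorescence | read-out basis = loss of energy transfer signal | controls = 5 µM unlabeled CBFb as full-inhibition high control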
Runt-SMMHC FRET = inhibitors of RUNX1 Runt–CBFb-SMMHC binding, primary screen, biochemical, FRET, Cerulean-Runt, Venus-CBFb-SMMHC, uHTS; Cerulean-Runt/Venus-CBFb-SMMHC FRET ratio 530/480, 1 h; inhibition, % at 20 µM; 220,000 tested, 0.74% active; AID 1434, 2008; Runt-related transcription factor 1 (Homo sapiens) + Core-binding factor subunit beta …;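 active = mean inhibition across duplicate retests at 20 µM reaching about 50%, limit read from the data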;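 also: 0% = DMSO wells and 100% = wells with excess untagged CBFb-SMMHC; inhibitors lower the FRET ratio by blocking Runt binding to CBFb-SMMHC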
Tb hexokinase = Trypanosoma brucei hexokinase 1 inhibitors, primary screen, biochemical, G6PDH-coupled NADH absorbance, MLSCN library. hexokinase 1 [Trypanosoma brucei]. recombinant TbHK1, G6PDH-coupled NADH A340. inhibition, % at 10 µM. 220,000 tested, 0.11% active. AID 1430, 2008;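 active = inhibition of 50% or more in the single-dose primary screen; inactive = inhibition below 50%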
p97 inhibitor = inhibitors of human p97 ATPase, primary screen, biochemical; Transitional endoplasmic reticulum ATPase (Homo sapiens), P55072; recombinant p97 ATPase, Kinase-Glo ATP luminescence, 3 h; inhibition, % at 8 µM; 220,000 tested, 0.42% active; AID 1481, 2009; in the data active = inhibition above about 15%;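 also: 0% = DMSO vehicle and 100% = wells lacking enzyme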
* marks the source's active call; other numbers are inactive results; ? = inconclusive; . = not tested or not shown.

SMILES | RanGTP-Impb inh | Hck Nef HTS | Runt-CBFb FRET | Runt-SMMHC FRET | Tb hexokinase | p97 inhibitor
O=C(CN1CCN(C(=O)C2COc3ccccc3O2)CC1)Nc1ccc(F)cc1 (configuration not stated) | -4 | 7 | 3 | 2 | -5 | 9
COc1cccc(CNC(=O)c2cccc(Br)c2)c1 | 30* | 1 | -1 | -4 | 38 | 5
Cc1cc(C(=O)OCC(=O)NC2CCS(=O)(=O)C2)c2ccccc2n1 (configuration not stated) | -3 | -14 | 1 | 3 | -2 | 0
CS(=O)(=O)N1CCC(C(=O)NCc2ccc(Cl)cc2Cl)CC1 | 2 | -12 | . | 3 | 3 | -1
COCCN1C=C(C(=O)OC)C(c2ccccc2C(F)(F)F)C(C(=O)OC)=C1 | 56* | 65* | 122* | 82* | -8 | -5
Cn1c(=O)c(S(=O)C2CCCCC2)c(O)c2ccccc21 (configuration not stated) | 5 | . | . | . | . | .
Cc1ccc2nc(N3CCN(C(=O)CCCC(=O)O)CC3)nc(-c3ccccc3)c2c1 | 17* | . | . | . | . | .
CCN(CC)c1nc2cc(OC)ccc2cc1C#N | 8 | 9 | 11 | 40 | -1 | 0
O=C1N(CN2CCN(Cc3ccccc3)CC2)c2ccccc2C12OCCCO2 | -2 | 14 | 1 | 4 | -3 | 4
COc1ccc(CCC(=O)NNC(=S)NCc2ccc(F)cc2)cc1 | 23* | 19 | -1 | -4 | 6 | 4
N#C/C(=C\c1c(N2CCCCC2)nc2ccccn2c1=O)C(=O)NCc1ccco1 | 1 | 5 | 65* | 81 | 20 | 4
COc1cccc(-c2cn3nc4c(nc3n2)CCCC4)c1 | 46* | 9 | -1 | 3 | -1 | 4
Cc1nc2sc(C(=O)c3ccccc3)c(N)c2c(C)c1C | 0 | 6 | 54* | 3 | -2 | 0
COc1ccccc1NC(=O)CSc1nnc(-c2ccc(NC(C)=O)cc2)n1C | 5 | 1 | -3 | -4 | 1 | 6
CCCCC1OC23CCCCC2C(C#N)(C#N)C1(C#N)C(=N)O3 (configuration not stated) | 53* | 3 | 24 | 81 | 25 | 4
CCCCC(=O)Nc1ccc(NC(=O)c2cnccn2)cn1 | 172* | -15 | 1 | -1 | 0 | -2
N#Cc1cnn2c3c(cnc12)C(=O)N1CCc2ccccc2C1C3 (configuration not stated) | ? | 21 | 92* | 86* | -6 | 4
COc1ccc(C2C(C#N)=C(N)Oc3cc(O)ccc32)cc1OC (configuration not stated) | 56* | 4 | 10 | 42 | 8 | 6
CCCCCCCCOc1ccc(C2OC34CCCCC3C(C#N)(C#N)C2(C#N)C(=N)O4)cc1 (configuration not stated) | 44* | 4 | 25 | 56* | 4 | 2
Cc1ccc(S(=O)(=O)C(C#N)c2nc3ccccc3nc2N2CCCC2)cc1 (configuration not stated) | -1 | 7 | -22 | -104 | -3 | 20*
CC(=O)N1CCc2c(sc(NC(=O)Cc3ccc(F)cc3)c2C#N)C1 | 2 | . | . | . | . | .
CC(C)N1CCN(Cc2ccc(OC3CCCC3)cc2)CC1CCO (configuration not stated) | 2 | . | . | . | . | .
Cc1nnc(N/N=C/c2ccc(-c3ccccc3F)o2)n1N | ? | 24 | 16 | 12 | -40 | 4
CNc1ccc(Br)cc(C(=O)/C=C/c2ccc3c(c2)OCO3)c1=O | 0 | 3 | 0 | -28 | -19 | 15*
CCCc1cc(N2CCN(C(=O)c3ccco3)CC2)n2c(nc3ccccc32)c1C#N | 31* | 8 | 23 | 65* | -11 | 5
SMILES | RanGTP-Impb inh | Hck Nef HTS | Runt-CBFb FRET | Runt-SMMHC FRET | Tb hexokinase | p97 inhibitor
COc1cc2ncnc(NCc3ccccc3C)c2cc1OC | -4 | 25 | -2 | 2 | -5 | -1
CC1(C)Oc2ccc3ccc(=O)oc3c2/C(=C/Nc2ccccn2)C1=O | 0 | -7 | -6 | -6 | 4 | -4
COc1ccc(CNC(=O)COc2ccc([N+](=O)[O-])cc2)cc1 | 37* | 2 | 0 | -2 | -8 | -1
CCCCN1C(=O)Cc2c1nc(N)c1c(N)nc(N(CCC)CCC)c(C#N)c21 | 3 | 15 | 103* | -2 | -7 | -1
Cc1cc(NC(=O)CSc2nc(C)c(C)c(=O)[nH]2)no1 | -2 | . | . | . | . | .
COc1ccccc1N(CC(=O)N1CCOCC1)S(C)(=O)=O | 0 | . | . | . | . | .
Cc1cccn2c(=O)c(/C=C(\C#N)C(=O)NC3CCS(=O)(=O)C3)c(N3CCC(C)CC3)nc12 (configuration not stated) | 84* | 39 | 19 | 63* | 0 | -6
COc1cc(OC)c2c(c1)O/C(=C\c1ccccc1)C2=O | -3 | . | . | . | . | .
O=C(NNC(=O)c1cc(-c2ccco2)nc2ccccc12)c1ccccc1 | 0 | 23 | 11 | 1 | -29 | 9
CCN(CC)CCCNc1nc2cc(OC)c(OC)cc2c2nc(-c3ccccc3)nn12 | 50* | -3 | 1 | 1 | -13 | -6
O=C(C[n+]1ccccc1)Nc1ccc(Oc2ccccc2)cc1 | -1 | 14 | 0 | -1 | -1 | 3
Cc1ccc(C)c(NC(=S)NCCCN2CCOCC2)c1 | -2 | 1 | 0 | -6 | -5 | 4
O=C1/C(=C/c2ccco2)SC(=S)N1C1CCS(=O)(=O)C1 (configuration not stated) | ? | 20 | 30 | 5 | -6 | 5
CN1CCc2c(sc3c2C(=O)NC(c2ccccc2)N3)C1 (configuration not stated) | 5 | 5 | 106* | 76* | -20 | 4
COc1cc(C(=O)NCC(=O)NCCN2C(=O)S/C(=C\c3ccccc3Cl)C2=O)cc(OC)c1OC | -1 | . | . | . | . | .
COC(=O)c1cc(S(=O)(=O)NCC2CCN(Cc3cc(C)ccc3C)CC2)c[nH]1 | 3 | . | . | . | . | .
O=C1NC(=S)S/C1=C\c1coc2ccc(O)cc2c1=O | -1 | 53* | 0 | -1 | 9 | 11
N#Cc1c(Nc2ccccc2)c(/C=N/N=C/c2ccccc2)c[nH]c1=O | 6 | 2 | 1 | 1 | -14 | 4
COc1ccc(N(CC(=O)NCCC2=CCCCC2)S(=O)(=O)c2c(C)[nH]c(=O)[nH]c2=O)cc1 | 2 | -2 | 2 | 2 | 1 | -11
COc1ccc(S(=O)(=O)NCc2ccco2)cc1NC(=O)c1ccccc1 | -1 | . | . | . | . | .
CC1CC1c1ccc(/C=C(\C#N)C(=O)Nc2cc(Cl)ccc2Cl)o1 (configuration not stated) | 24* | 0 | -18 | -37 | -9 | 8
